Consider 17 compounds from ChEMBL document CHEMBL1149549, “Orally active antimalarials: synthesis and bioevaluation of a new series of steroid-based 1,2,4-trioxanes against multi-drug resistant malaria in mice” (Bioorg Med Chem Lett, 2007).

The structures appear in SMILES notation.

Data set [1] concerns Plasmodium yoelii. As to the kind of experiment: Antimalarial activity as reduced parasitaemia (%) against multidrug-resistant Plasmodium yoelii infected Swiss mice (Mus musculus) at 48 mg/kg peroral dose after 4 days. The note with it: route oral. The class given is functional. Set-up: scale not given: the % may be the effect or the level left. In short, it runs like this:
(§1)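 Colony-bred Swiss mice (25 ± 1 g) inoculated with 1×10^6 parasitized RBC on day 0, five per dose group. Dosed orally in groundnut oil (0.1 ml), days 0–3, as two divided doses daily. Parasitaemia read from thin blood smears. Day-4 suppression = [(C−T)/C]×100 against the control group; 100% means parasites below the detection limit. β-Arteether was the positive control.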

The subject of data set [2] is Plasmodium yoelii. Kind of data set: Antimalarial activity as reduced parasitaemia (%) against multidrug-resistant Plasmodium yoelii infected Swiss mice (Mus musculus) at 96 mg/kg peroral dose after 4 days. The class given is functional. Set-up: scale not given: the % may be the effect or the level left. The note with it: route oral. A digest of the protocol: as §1

Data set [3] concerns Mus musculus. As to the kind of experiment: Survival of multidrug-resistant Plasmodium yoelii infected Swiss mice (Mus musculus) at 96 mg/kg, perorally after 28 days. The note with it: in vivo, po, 672 h. The class given is ADME, organism-based. Set-up: dose 96 mg/kg, route oral. In short, it runs like this:
(§2)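 Swiss mice (25 ± 1 g) infected on day 0 with 1×10^6 parasitized RBC, five per dose. Given the drug orally in groundnut oil (0.1 ml), split into two daily doses on days 0–3. Parasitaemia followed by thin blood smears from day 4 to 28. Mice surviving beyond day 28 were scored as protected, expressed as the percent of treated mice. β-Arteether was the positive control.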

Data set [4] relates to Plasmodium yoelii. Kind of data set: Antimalarial activity as reduced parasitaemia (%) against multidrug-resistant Plasmodium yoelii infected Swiss mice (Mus musculus) at 24 mg/kg peroral dose after 4 days. The class given is functional. Also noted: scale not given: the % may be the effect or the level left. The note with it: route oral.
For data set [5], the system named is Mus musculus. Kind of data set: Survival of multidrug-resistant Plasmodium yoelii infected Swiss mice (Mus musculus) at 48 mg/kg, perorally after 28 days. The class given is ADME, organism-based. Set-up: dose 48 mg/kg, route oral. The settings on record: in vivo, po, 672 h. In short, it runs like this: as §2

With `C=C(c1ccccc1)C1COC2(CC[C@@]3(C)C(CC[C@H]4[C@@H]5CC[C@H](C(C)=O)[C@@]5(C)CC[C@@H]43)C2)OO1` (stereo partly specified), the Activity in the data set on Plasmodium yoelii [1] and in the data set on Plasmodium yoelii [2] was 100% in each case.
Take `C=C(c1ccccc1)C1COC2(CC[C@@]3(C)C(CC[C@@H]4[C@@H]3CC[C@]3(C)C([C@H](C)CCCC(C)C)CC[C@@H]43)C2)OO1` (stereo partly specified): the Activity is recorded as 73% with Plasmodium yoelii [2] and “Not Active” in the data set on Mus musculus [3].
Turning to `C=C(c1ccc(OC)cc1)C1COC2(CC[C@@]3(C)C(CC[C@H]4[C@@H]5CC[C@H](C(C)=O)[C@@]5(C)CC[C@@H]43)C2)OO1` (stereo partly specified), the Activity is given as 100% with Plasmodium yoelii [1], 100% in the data set on Plasmodium yoelii [2] and “Active” in the data set on Mus musculus [3].
For the compound `C=C(c1ccc(C)cc1)C1COC2(CC[C@@]3(C)C(CC[C@H]4[C@@H]5CC[C@H](C(C)=O)[C@@]5(C)CC[C@@H]43)C2)OO1` (stereo partly specified), the Activity with Plasmodium yoelii [1] and in the data set with Plasmodium yoelii [2] was 100% in each case.
With `C=C(c1ccc(Cl)cc1)C1COC2(CC[C@@]3(C)C(CC[C@H]4[C@@H]5CC[C@H](C(C)=O)[C@@]5(C)CC[C@@H]43)C2)OO1` (stereo partly specified), the Activity in the data set with Plasmodium yoelii [1] and in the data set with Plasmodium yoelii [2] was 100% each time.
With `CCO[C@H]1O[C@@H]2O[C@@]3(C)CC[C@H]4[C@H](C)CC[C@@H]([C@H]1C)[C@@]24OO3` [ARTEMOTIL], the values for the Activity in the data set on Plasmodium yoelii [1], in the data set on Plasmodium yoelii [4] and in the data set with Mus musculus [5] were 100%, 100% and “Active”, respectively.
In the case of `C=C(c1ccc(C)cc1)C1COC2(CC[C@@]3(C)C(CC[C@@H]4[C@@H]3CC[C@@]3(C)[C@H]4OCC34CC[C@@H](C)CO4)C2)OO1` (stereo partly specified), the Activity with Plasmodium yoelii [2] is listed as 50.7%; in the data set on Mus musculus [3], “Not Active”.
For `C=C(c1ccc(Br)cc1)C1COC2(CC[C@@]3(C)C(CC[C@H]4[C@@H]5CC[C@H](C(C)=O)[C@@]5(C)CC[C@@H]43)C2)OO1` (stereo partly specified), the Activity in the data set on Plasmodium yoelii [1] and in the data set with Plasmodium yoelii [2] was 100% throughout.
In the case of `C=C(c1ccc(OC)cc1)C1COC2(CC[C@@]3(C)C(CC[C@@H]4[C@@H]3CC[C@@]3(C)[C@H]4OCC34CC[C@@H](C)CO4)C2)OO1` (stereo partly specified), the values for the Activity with Plasmodium yoelii [2] and in the data set on Mus musculus [3] were 36.1% and “Not Active”, respectively.
Regarding `C=C(c1ccc(OC)cc1)C1COC2(CC[C@@]3(C)C(CC[C@H]4[C@@H]5CC[C@H]([C@H](C)CCCC(C)C)[C@@]5(C)CC[C@@H]43)C2)OO1` (stereo partly specified), the Activity was 53.5% in the data set on Plasmodium yoelii [2] and “Not Active” in the data set with Mus musculus [3].
Taken in the same sequence, the figures for `C=C(c1ccc(Br)cc1)C1COC2(CC[C@@]3(C)C(CC[C@H]4[C@@H]5CC[C@H]([C@H](C)CCCC(C)C)[C@@]5(C)CC[C@@H]43)C2)OO1` (stereo partly specified) were 26.1% and “Not Active”.
Taken in the same sequence, the figures for `C=C(c1ccc(F)cc1)C1COC2(CC[C@@]3(C)C(CC[C@@H]4[C@@H]3CC[C@@]3(C)[C@H]4OCC34CC[C@@H](C)CO4)C2)OO1` (stereo partly specified) were 45.1% and “Not Active”.
Take `C=C(c1ccc(Cl)cc1)C1COC2(CC[C@@]3(C)C(CC[C@@H]4[C@@H]3CC[C@@]3(C)[C@H]4OCC34CC[C@@H](C)CO4)C2)OO1` (stereo partly specified): the Activity is 71.7% in the data set on Plasmodium yoelii [2] and “Not Active” in the data set on Mus musculus [3].
On to `C=C(c1ccc(F)cc1)C1COC2(CC[C@@]3(C)C(CC[C@H]4[C@@H]5CC[C@H](C(C)=O)[C@@]5(C)CC[C@@H]43)C2)OO1` (stereo partly specified), for which the Activity with Plasmodium yoelii [1] and with Plasmodium yoelii [2] was 100% throughout.
For `C=C(c1ccc(C)cc1)C1COC2(CC[C@@]3(C)C(CC[C@H]4[C@@H]5CC[C@H]([C@H](C)CCCC(C)C)[C@@]5(C)CC[C@@H]43)C2)OO1` (stereo partly specified), the results for the Activity with Plasmodium yoelii [2] and with Mus musculus [3] were 27.4% and “Not Active”, respectively.
Taken in the same sequence, the figures for `C=C(c1ccc(Cl)cc1)C1COC2(CC[C@@]3(C)C(CC[C@H]4[C@@H]5CC[C@H]([C@H](C)CCCC(C)C)[C@@]5(C)CC[C@@H]43)C2)OO1` (stereo partly specified) were 43.4% and “Not Active”.
Taken in the same sequence, the figures for `C=C(c1ccc(F)cc1)C1COC2(CC[C@@]3(C)C(CC[C@H]4[C@@H]5CC[C@H]([C@H](C)CCCC(C)C)[C@@]5(C)CC[C@@H]43)C2)OO1` (stereo partly specified) were 14.8% and “Not Active”.
